Results from ChEMBL document CHEMBL1629436, “Synthesis and biological evaluation of new camptothecin derivatives obtained by modification of position 20” (Bioorg Med Chem, 2010).
The source made the active and inactive calls.

Tests used:
yA7 [1] = assay: Induction apoptosis in mouse yA7 cells assessed as relative caspase activity at 10 uM/L after 2 hrs by rhodamine 110 fluorescence assay; type: functional, cell-based
How it was run: (§1)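 Cells were pretreated with compound (10 µmol/L) for 2 h. The cell-permeable caspase substrate (Asp)2-rhodamine 110 (10 µmol/L) was then added for 2 h more. Caspase cleavage releases fluorescent rhodamine 110, and the read-out was mean fluorescence.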

yD12 [2] = assay: Induction apoptosis in mouse yD12 cells assessed as relative caspase activity at 10 uM/L after 2 hrs by rhodamine 110 fluorescence assay; type: functional, cell-based; how it was run: as §1
A2C12 [3] = assay: Induction apoptosis in mouse A2C12 cells assessed as ROS production at 10 uM/L using DCFH-DA by flow cytometry relative to control; type: functional, cell-based
How it was run: (§2)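 Transgenic mouse cells exposed to compound at 10 µmol/L. ROS generation was measured by flow cytometry using the probe DCFH-DA.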

Craf/Cmyc [4] = assay: Induction apoptosis in mouse Craf/Cmyc cells assessed as ROS production at 10 uM/L using DCFH-DA by flow cytometry relative to control; type: functional, cell-based; how it was run: as §2
A2B1 [5] = assay: Induction apoptosis in mouse A2B1 cells assessed as ROS production at 10 uM/L using DCFH-DA by flow cytometry relative to control; type: functional, cell-based; how it was run: as §2
B3 [6] = assay: Cytotoxicity against mouse B3 cells after 24 to 96 hrs by MTS assay; type: functional, cell-based
How it was run: (§3)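 Mouse transgenic lines plated at 10^3 cells/well and left 24 h to attach. Drugs diluted in medium were added for 24 or 96 h. CellTiter 96 AQueous One (MTS) reagent was then added for 1 h at 37 °C, with absorbance read at 490 nm. Each condition was run in quintuplicate, and cytotoxicity was expressed as percent of controls.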

Nucleic Acid = assay: Binding affinity to salmon testes DNA by linear flow dichroism analysis; type: nucleic-acid assay; conditions: Salmonidae
How it was run: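 Salmon testes DNA (1.9 × 10^-3 M) in ETN buffer (10 mM Tris, 10 mM NaCl, 1 mM EDTA, pH 7). Linear dichroism spectra were recorded at 25 °C over a range of [drug]/[DNA] ratios on a spectropolarimeter converted for LD.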

B3 [7] = assay: Induction apoptosis in mouse B3 cells assessed as ROS production at 10 uM/L using DCFH-DA by flow cytometry relative to control; type: functional, cell-based; how it was run: as §2
yD12 [8] = assay: Induction apoptosis in mouse yD12 cells assessed as ROS production at 10 uM/L using DCFH-DA by flow cytometry relative to control; type: functional, cell-based; how it was run: as §2
yD1 [9] = assay: Induction apoptosis in mouse yD1 cells assessed as relative caspase activity at 10 uM/L after 2 hrs by rhodamine 110 fluorescence assay; type: functional, cell-based; how it was run: as §1
yB8 [10] = assay: Induction apoptosis in mouse yB8 cells assessed as ROS production at 10 uM/L using DCFH-DA by flow cytometry relative to control; type: functional, cell-based; how it was run: as §2
yA7 [11] = assay: Induction apoptosis in mouse yA7 cells assessed as ROS production at 10 uM/L using DCFH-DA by flow cytometry relative to control; type: functional, cell-based; how it was run: as §2
yD1 [12] = assay: Induction apoptosis in mouse yD1 cells assessed as ROS production at 10 uM/L using DCFH-DA by flow cytometry relative to control; type: functional, cell-based; how it was run: as §2
Craf/Cmyc [13] = assay: Cytotoxicity against mouse Craf/Cmyc cells after 24 to 96 hrs by MTS assay; type: functional, cell-based; how it was run: as §3
Mus musculus [14] = species on record: Mus musculus; assay: Induction apoptosis in mouse betaD10 cells assessed as relative caspase activity at 10 uM/L after 2 hrs by rhodamine 110 fluorescence assay; type: functional, cell-based; how it was run: as §1
Mus musculus [15] = species on record: Mus musculus; assay: Induction apoptosis in mouse betaD10 cells assessed as ROS production at 10 uM/L using DCFH-DA by flow cytometry relative to control; type: functional, cell-based; how it was run: as §2
HeLa = assay: Cytotoxicity against human HeLa cells after 72 hrs by trypan blue assay; type: functional, cell-based
How it was run: (§4)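 A-431, HeLa and HL-60 cells at 4×10^4 per well, incubated 24 h. HeLa and A-431 then received fresh medium. Graded compound concentrations were added for a further 72 h at 37 °C, 5% CO2. Viability was counted by Trypan blue exclusion. IC50 is the concentration giving 50% reduction in cell number versus control: ≥3 independent experiments, triplicate samples, mean ± SD.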

Mus musculus [16] = species on record: Mus musculus; assay: Cytotoxicity against mouse betaD10 cells after 24 to 96 hrs by MTS assay; type: functional, cell-based; how it was run: as §3
Mus musculus [17] = species on record: Mus musculus; assay: Induction apoptosis in mouse betaD5 cells assessed as ROS production at 10 uM/L using DCFH-DA by flow cytometry relative to control; type: functional, cell-based; how it was run: as §2
Bos taurus = species on record: Bos taurus; assay: Inhibition of calf thymus topoisomerase 1-mediated relaxation of supercoiled pBR322 at 100 uM after 60 mins using ethidium bromide staining by agarose gel electrophoresis
How it was run: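 Supercoiled pBR322 (0.25 µg) with 2 U calf thymus topoisomerase I and test compound, 60 min at 37 °C in 20 µl reaction buffer. Stopped with SDS/bromophenol blue/glycerol plus 50 µg/mL proteinase K, 30 min at 37 °C. Run on 1% agarose at room temperature, stained with ethidium bromide 1 µg/mL in TAE, imaged under UV.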

yA3 [18] = assay: Induction apoptosis in mouse yA3 cells assessed as relative caspase activity at 10 uM/L after 2 hrs by rhodamine 110 fluorescence assay; type: functional, cell-based; how it was run: as §1
yB8 [19] = assay: Cytotoxicity against mouse yB8 cells after 24 to 96 hrs by MTS assay; type: functional, cell-based; how it was run: as §3
Mus musculus [20] = species on record: Mus musculus; assay: Induction apoptosis in mouse betaD5 cells assessed as relative caspase activity at 10 uM/L after 2 hrs by rhodamine 110 fluorescence assay; type: functional, cell-based; how it was run: as §1
yA3 [21] = assay: Induction apoptosis in mouse yA3 cells assessed as ROS production at 10 uM/L using DCFH-DA by flow cytometry relative to control; type: functional, cell-based; how it was run: as §2
yD12 [22] = assay: Cytotoxicity against mouse yD12 cells after 24 to 96 hrs by MTS assay; type: functional, cell-based; how it was run: as §3
A2C12 [23] = assay: Induction apoptosis in mouse A2C12 cells assessed as relative caspase activity at 10 uM/L after 2 hrs by rhodamine 110 fluorescence assay; type: functional, cell-based; how it was run: as §1
A-431 = assay: Cytotoxicity against human A431 cells after 72 hrs by trypan blue assay; type: functional, cell-based; conditions: A-431, 72 h; how it was run: as §4
yB8 [24] = assay: Induction apoptosis in mouse yB8 cells assessed as relative caspase activity at 10 uM/L after 2 hrs by rhodamine 110 fluorescence assay; type: functional, cell-based; how it was run: as §1
yA7 [25] = assay: Cytotoxicity against mouse yA7 cells after 24 to 96 hrs by MTS assay; type: functional, cell-based; how it was run: as §3
[26] = target: DNA topoisomerase 2-alpha (Homo sapiens) (UniProt P11388); assay: Inhibition of human recombinant topoisomerase 2alpha-mediated relaxation of supercoiled pBR322 at up to 100 uM after 60 mins using ethidium bromide staining by agarose gel electrophoresis
How it was run: (§5)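 Supercoiled pBR322 (0.25 µg) with 1 U human recombinant topoisomerase IIα and test compound, 60 min at 37 °C in 20 µl reaction buffer. Stopped with SDS/bromophenol blue/glycerol plus 50 µg/mL proteinase K, 30 min at 37 °C. Separated on 1% agarose at room temperature, ethidium bromide stained (1 µg/mL, TAE), UV-visualized.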

B3 [27] = assay: Induction apoptosis in mouse B3 cells assessed as relative caspase activity at 10 uM/L after 2 hrs by rhodamine 110 fluorescence assay; type: functional, cell-based; how it was run: as §1
HL-60 = assay: Cytotoxicity against human HL60 cells after 72 hrs by trypan blue assay; type: functional, cell-based; conditions: HL-60, 72 h; how it was run: as §4
A2C12 [28] = assay: Cytotoxicity against mouse A2C12 cells after 24 to 96 hrs by MTS assay; type: functional, cell-based; how it was run: as §3
A2B1 [29] = assay: Cytotoxicity against mouse A2B1 cells after 24 to 96 hrs by MTS assay; type: functional, cell-based; how it was run: as §3
Mus musculus [30] = species on record: Mus musculus; assay: Cytotoxicity against mouse betaD5 cells after 24 to 96 hrs by MTS assay; type: functional, cell-based; how it was run: as §3
A2B1 [31] = assay: Induction apoptosis in mouse A2B1 cells assessed as relative caspase activity at 10 uM/L after 2 hrs by rhodamine 110 fluorescence assay; type: functional, cell-based; how it was run: as §1
yA3 [32] = assay: Cytotoxicity against mouse yA3 cells after 24 to 96 hrs by MTS assay; type: functional, cell-based; how it was run: as §3
Craf/Cmyc [33] = assay: Induction apoptosis in mouse Craf/Cmyc cells assessed as relative caspase activity at 10 uM/L after 2 hrs by rhodamine 110 fluorescence assay; type: functional; how it was run: as §1
[34] = target: DNA topoisomerase 2-alpha (Homo sapiens) (UniProt P11388); assay: Inhibition of human recombinant topoisomerase 2alpha-mediated relaxation of supercoiled pBR322 at 50 uM after 60 mins using ethidium bromide staining by agarose gel electrophoresis; how it was run: as §5
[35] = target: DNA topoisomerase 2-alpha (Homo sapiens) (UniProt P11388); assay: Inhibition of human recombinant topoisomerase 2alpha-mediated relaxation of supercoiled pBR322 after 60 mins using ethidium bromide staining by agarose gel electrophoresis; how it was run: as §5

DNA topoisomerase 2-alpha (Homo sapiens), sequence (P11388 whole entry): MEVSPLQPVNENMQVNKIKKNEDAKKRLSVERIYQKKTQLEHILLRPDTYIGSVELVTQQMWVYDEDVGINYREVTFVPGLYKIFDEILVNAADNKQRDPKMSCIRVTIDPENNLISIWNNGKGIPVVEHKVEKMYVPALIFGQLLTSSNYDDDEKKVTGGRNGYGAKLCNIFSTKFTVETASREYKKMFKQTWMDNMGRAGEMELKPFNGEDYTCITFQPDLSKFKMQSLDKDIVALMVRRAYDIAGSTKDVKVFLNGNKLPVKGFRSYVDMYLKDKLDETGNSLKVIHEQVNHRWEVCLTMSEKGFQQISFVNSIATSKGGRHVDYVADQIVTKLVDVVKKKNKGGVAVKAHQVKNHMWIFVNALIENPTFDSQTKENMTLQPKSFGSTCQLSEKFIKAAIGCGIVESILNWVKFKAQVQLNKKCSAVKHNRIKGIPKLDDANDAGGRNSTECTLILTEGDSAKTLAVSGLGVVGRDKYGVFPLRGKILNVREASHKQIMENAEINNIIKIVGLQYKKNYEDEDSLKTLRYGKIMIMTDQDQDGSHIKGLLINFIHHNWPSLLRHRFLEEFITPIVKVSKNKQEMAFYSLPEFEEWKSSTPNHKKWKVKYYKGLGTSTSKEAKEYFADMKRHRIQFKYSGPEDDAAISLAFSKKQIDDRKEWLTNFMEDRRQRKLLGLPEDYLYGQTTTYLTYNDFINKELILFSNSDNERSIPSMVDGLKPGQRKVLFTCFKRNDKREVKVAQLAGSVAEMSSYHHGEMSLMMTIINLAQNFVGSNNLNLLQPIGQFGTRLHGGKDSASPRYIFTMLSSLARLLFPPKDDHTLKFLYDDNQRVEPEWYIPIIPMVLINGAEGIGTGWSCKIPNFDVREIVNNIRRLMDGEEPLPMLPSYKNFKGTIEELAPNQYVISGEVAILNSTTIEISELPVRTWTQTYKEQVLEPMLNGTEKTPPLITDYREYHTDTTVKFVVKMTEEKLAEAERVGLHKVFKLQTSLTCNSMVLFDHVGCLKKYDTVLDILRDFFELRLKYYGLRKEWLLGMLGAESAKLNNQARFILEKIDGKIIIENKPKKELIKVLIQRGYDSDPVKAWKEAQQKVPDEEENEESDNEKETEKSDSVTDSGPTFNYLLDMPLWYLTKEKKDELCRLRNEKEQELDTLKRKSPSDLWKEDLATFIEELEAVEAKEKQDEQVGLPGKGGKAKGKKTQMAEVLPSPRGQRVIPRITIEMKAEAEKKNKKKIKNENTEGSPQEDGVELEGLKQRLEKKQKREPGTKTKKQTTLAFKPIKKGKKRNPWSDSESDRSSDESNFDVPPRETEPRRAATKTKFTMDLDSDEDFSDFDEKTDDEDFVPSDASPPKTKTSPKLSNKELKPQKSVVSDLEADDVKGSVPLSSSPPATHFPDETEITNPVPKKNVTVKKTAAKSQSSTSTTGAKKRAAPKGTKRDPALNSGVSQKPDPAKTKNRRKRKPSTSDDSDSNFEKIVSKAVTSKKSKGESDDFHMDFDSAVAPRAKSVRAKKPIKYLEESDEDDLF

CC[C@@]1(OC(=O)NCCN2C(=O)CCCCCCCCC2=O)C(=O)OCc2c1cc1n(c2=O)Cc2cc3ccccc3nc2-1
1880 nM: IC50 (A-431)
inactive: Activity (yA7 [1]) | Activity (yD12 [2]) | Activity (A2C12 [3]) | Activity (Craf/Cmyc [4]) | Activity (A2B1 [5]) | Activity (Nucleic Acid) | Activity (B3 [7]) | Activity (yD12 [8]) | Activity (yD1 [9]) | Activity (yB8 [10]) | Activity (yA7 [11]) | Activity (yD1 [12]) | Activity (Mus musculus [14]) | Activity (Mus musculus [15]) | Activity (Mus musculus [17]) | Activity (Bos taurus) | Activity (yA3 [18]) | Activity (Mus musculus [20]) | Activity (yA3 [21]) | Activity (A2C12 [23]) | Activity (yB8 [24]) | Activity [26] | Activity (B3 [27]) | Activity (A2B1 [31]) | Activity (Craf/Cmyc [33])
8300 nM: IC50 (HeLa)
12200 nM: IC50 (HL-60)
active: Activity (B3 [6]) | Activity (Craf/Cmyc [13]) | Activity (Mus musculus [16]) | Activity (yB8 [19]) | Activity (yD12 [22]) | Activity (yA7 [25]) | Activity (A2C12 [28]) | Activity (A2B1 [29]) | Activity (Mus musculus [30]) | Activity (yA3 [32])

CC[C@@]1(OC(=O)NCCNC(=O)CSSCC(=O)NCCNC(=O)O[C@]2(CC)C(=O)OCc3c2cc2n(c3=O)Cc3cc4ccccc4nc3-2)C(=O)OCc2c1cc1n(c2=O)Cc2cc3ccccc3nc2-1
inactive: Activity (Nucleic Acid) | Activity [26]

CC[C@@]1(OC(=O)NCCNC(=O)CCSSCCC(=O)NCCNC(=O)O[C@]2(CC)C(=O)OCc3c2cc2n(c3=O)Cc3cc4ccccc4nc3-2)C(=O)OCc2c1cc1n(c2=O)Cc2cc3ccccc3nc2-1
active: Activity (B3 [6]) | Activity (Craf/Cmyc [13]) | Activity (Mus musculus [16]) | Activity (yB8 [19]) | inhibition [34] | Activity (yD12 [22]) | Activity (yA7 [25]) | Activity [35] Dose-dependent effect | Activity (A2C12 [28]) | Activity (A2B1 [29]) | Activity (Mus musculus [30]) | Activity (yA3 [32])
150 nM: IC50 (A-431)
inactive: Activity (Nucleic Acid) | Activity (Bos taurus)
700 nM: IC50 (HeLa)
920 nM: IC50 (HL-60)
